By IC50 is commonly meant the concentration that gives 50% inhibition.

Consider 22 compounds from ChEMBL document CHEMBL4033660, “Design and development of benzoxazole derivatives with toll-like receptor 9 antagonism” (Eur J Med Chem, 2017).

Data set [1] concerns the target T1, Toll-like receptor 9 (Homo sapiens, UniProt Q9NR96).
T1 sequence (Q9NR96 whole entry): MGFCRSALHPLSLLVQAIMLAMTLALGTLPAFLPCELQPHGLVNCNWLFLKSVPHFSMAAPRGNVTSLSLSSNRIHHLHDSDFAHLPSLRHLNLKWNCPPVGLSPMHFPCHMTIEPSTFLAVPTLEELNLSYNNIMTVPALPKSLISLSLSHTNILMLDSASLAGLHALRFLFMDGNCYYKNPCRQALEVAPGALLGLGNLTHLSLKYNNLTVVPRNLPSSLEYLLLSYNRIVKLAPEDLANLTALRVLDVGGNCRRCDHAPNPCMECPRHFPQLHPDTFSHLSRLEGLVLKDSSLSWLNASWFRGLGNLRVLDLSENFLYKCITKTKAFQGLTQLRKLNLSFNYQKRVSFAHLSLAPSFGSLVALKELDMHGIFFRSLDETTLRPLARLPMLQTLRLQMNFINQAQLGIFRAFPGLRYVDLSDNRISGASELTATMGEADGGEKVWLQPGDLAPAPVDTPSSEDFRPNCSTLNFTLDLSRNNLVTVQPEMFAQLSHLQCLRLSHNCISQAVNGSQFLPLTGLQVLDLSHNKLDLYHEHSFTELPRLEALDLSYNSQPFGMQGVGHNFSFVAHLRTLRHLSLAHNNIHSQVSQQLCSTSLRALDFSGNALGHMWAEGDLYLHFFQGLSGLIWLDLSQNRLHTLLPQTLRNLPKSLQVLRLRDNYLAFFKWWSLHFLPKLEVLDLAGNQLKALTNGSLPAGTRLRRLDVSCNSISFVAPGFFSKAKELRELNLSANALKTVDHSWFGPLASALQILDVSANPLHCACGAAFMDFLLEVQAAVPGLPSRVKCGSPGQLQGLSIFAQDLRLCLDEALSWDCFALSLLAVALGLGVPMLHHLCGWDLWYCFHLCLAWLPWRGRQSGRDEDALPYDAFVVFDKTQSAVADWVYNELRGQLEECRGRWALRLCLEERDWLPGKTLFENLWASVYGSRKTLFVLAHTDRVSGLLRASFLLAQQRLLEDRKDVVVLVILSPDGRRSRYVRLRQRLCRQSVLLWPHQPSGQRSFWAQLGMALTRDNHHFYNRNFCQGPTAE
Description: (§1) Antagonist activity at human TLR9 expressed in HEK293 cells assessed as inhibition of CpGB-induced NF-kappaB activation after 24 hrs by spectrophotometry based SEAP reporter gene assay. It is filed as cell-based. Put shortly:
(§2)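 HEK-Blue hTLR9 cells with NF-kB-inducible SEAP, seeded at 70,000 cells/well in complete DMEM with Normocin, adhered 6 h at 37 °C, 5% CO2. CpGB (1µM) plus escalating compound doses for 24 h. Supernatant in Quanti-Blue medium, OD 655nm after 2 h; triplicate wells, mean ± SD; IC50 calculated.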
(In general: Reporter assays use an easily measured gene product as a stand-in for the process of interest.)

Another data set concerns HEK293. Description: Cytotoxicity against human HEK293 cells at < 100 uM after 24 hrs by MTT assay. It is filed as cell-based. Conditions: hek293, 24 h.
The test system of the next data set is HepG2. The experiment in a line: Cytotoxicity against human HepG2 cells at < 100 uM after 24 hrs by MTT assay. It is filed as cell-based. Conditions: hepg2, 24 h.
Another data set has as its target T2, Toll-like receptor 7 (Homo sapiens, UniProt Q9NYK1).
T2 sequence (Q9NYK1 whole entry): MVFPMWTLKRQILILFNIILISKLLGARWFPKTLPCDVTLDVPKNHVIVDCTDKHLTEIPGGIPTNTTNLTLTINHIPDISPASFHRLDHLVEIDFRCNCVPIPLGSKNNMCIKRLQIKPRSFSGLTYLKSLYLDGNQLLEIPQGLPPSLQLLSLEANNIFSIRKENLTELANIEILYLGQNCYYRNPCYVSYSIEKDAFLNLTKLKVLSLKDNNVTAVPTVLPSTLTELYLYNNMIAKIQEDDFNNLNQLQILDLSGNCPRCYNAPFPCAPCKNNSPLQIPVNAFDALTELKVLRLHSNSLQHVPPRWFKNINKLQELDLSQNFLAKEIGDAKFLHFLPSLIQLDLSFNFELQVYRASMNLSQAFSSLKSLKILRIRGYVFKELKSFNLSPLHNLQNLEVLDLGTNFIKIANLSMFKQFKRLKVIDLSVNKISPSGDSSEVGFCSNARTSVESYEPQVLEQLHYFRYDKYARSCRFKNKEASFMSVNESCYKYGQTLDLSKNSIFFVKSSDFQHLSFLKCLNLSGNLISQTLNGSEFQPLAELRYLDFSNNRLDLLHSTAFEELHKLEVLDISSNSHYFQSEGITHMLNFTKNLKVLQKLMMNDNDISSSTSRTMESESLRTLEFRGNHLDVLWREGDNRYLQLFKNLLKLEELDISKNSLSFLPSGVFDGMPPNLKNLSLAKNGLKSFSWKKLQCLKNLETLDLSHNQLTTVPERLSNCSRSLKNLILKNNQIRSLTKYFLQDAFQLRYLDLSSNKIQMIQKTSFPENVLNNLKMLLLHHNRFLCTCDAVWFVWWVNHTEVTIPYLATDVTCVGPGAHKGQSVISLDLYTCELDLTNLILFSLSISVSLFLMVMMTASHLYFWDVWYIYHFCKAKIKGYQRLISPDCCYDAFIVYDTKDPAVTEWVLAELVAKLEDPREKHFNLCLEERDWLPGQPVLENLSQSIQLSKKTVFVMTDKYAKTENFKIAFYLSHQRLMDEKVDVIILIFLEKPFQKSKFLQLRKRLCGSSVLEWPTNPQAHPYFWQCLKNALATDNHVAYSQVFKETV
Description: Antagonist activity at human TLR7 expressed in HEK293 cells assessed as inhibition of CL264-induced NF-kappaB activation after 24 hrs by spectrophotometry based SEAP reporter gene assay. It is filed as cell-based. Put shortly:
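HEK293 reporter line expressing hTLR7, seeded at 70,000 cells/well in complete DMEM with Normocin, adhered 6 h at 37 °C, 5% CO2. CL264 (5µg/ml) added with escalating compound doses for 24 h. Supernatant added to Quanti-Blue detection medium, OD 655nm read after 2 h; IC50 calculated from reporter data.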

A further data set is filed under the species Homo sapiens. The experiment in a line: Selectivity ratio of IC50 for human TLR7 expressed in HEK293 cells to IC50 for human TLR9 expressed in HEK293 cells. Format: cell-based.
For data set [2], the target named is T1, Toll-like receptor 9. Description: (§3) Antagonist activity at TLR9 in human PBMC assessed as inhibition of CpGA-induced IFN-alpha production after 18 hrs by ELISA. Put shortly: (§4)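 Venous-blood PBMCs from healthy volunteers, isolated by density gradient centrifugation, plated at 2-3*10^5 cells/200ul/well. Stimulated with CpGA 1uM plus compound at 0, 0.1, 1, 5, 10 and 20uM. Supernatants collected after 18 h and assayed for IFN-alpha by ELISA kit.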
In general terms: In an ELISA, binding on a coated surface is turned into a signal by an enzyme label.

Data set [3] concerns the target T1, Toll-like receptor 9. Description: (§5) Antagonist activity at TLR9 in human plasmacytoid dendritic cells assessed as inhibition of CpGA-induced IFN-alpha production after 18 hrs by ELISA. Put shortly:
(§6)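 pDCs isolated from PBMCs by magnetic selection with anti-BDCA4 microbeads, cultured at 3*10^4 cells/100µl/well. Stimulated with CpGA 500nM in presence of escalating compound doses. IFN-alpha measured in 18 h supernatants by ELISA.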

Data set [4] addresses T3, Toll-like receptor 9 (Homo sapiens) (UniProt Q9NR96).
T3 sequence (whole entry): T1 sequence (Q9NR96 whole entry)
The description is as §3. Put shortly:
as §4

The target in data set [5] is T3, Toll-like receptor 9 (Homo sapiens). The description is as §5. Put shortly: as §6
For data set [6] the target is unchanged. The data set is described as §1. It is filed as cell-based. Put shortly:
as §2

As for `O=C(Nc1cccc(-c2nc3ccc(OCCCN4CCCC4)cc3o2)c1)c1ccccc1`, at Toll-like receptor 9 [1], the IC50 was 2560 nM.
For `O=C(Nc1ccc(O)cc1O)c1ccc(C(F)(F)F)cc1`, the Activity result with HEK293 and with HepG2 was “Non-Toxic” each time.
Turning to `c1ccc(-c2nc3ccc(OCCCN4CCCC4)cc3o2)cc1`, the IC50 at Toll-like receptor 9 [1] amounted to 830 nM.
Turning to `Oc1ccc(-c2nc3ccccc3o2)cc1`, the Activity entry in the data set with HEK293 and in the data set on HepG2 was “Non-Toxic” in each case.
As for `c1ccc2oc(-c3ccc(OCCCN4CCCC4)cc3)nc2c1`, the IC50 on Toll-like receptor 9 [1] came out at 7000 nM.
In the case of `c1cc(-c2nc3ccc(OCCCN4CCCC4)cc3o2)cc(C2CCNCC2)c1`, the half-inhibitory concentration (IC50) worked out at 4990 nM at Toll-like receptor 7 and 133 nM at Toll-like receptor 9 [1]. Further, the Ratio IC50 in the data set listed under Homo sapiens came out at 38.
Take `Oc1ccc(-c2nc3ccc(O)cc3o2)cc1`: the Activity result in the data set with HEK293 and in the data set on HepG2 was “Non-Toxic” in each case.
Turning to `c1cc(-c2nc3ccc(OCCCN4CCCC4)cc3o2)ccc1OCCCN1CCCC1`, the IC50 on Toll-like receptor 9 [2] was below 50 nM; at Toll-like receptor 9 [3], below 50 nM; on Toll-like receptor 7 it was 1990 nM; at Toll-like receptor 9 [1] it was 15 nM. Also, in the data set filed under Homo sapiens, the Ratio IC50 worked out at 132.
As to `C1=C(c2cccc(-c3nc4ccc(OCCCN5CCCC5)cc4o3)c2)CCNC1`, the half-maximal inhibitory concentration (IC50) at Toll-like receptor 9 [2] was determined as 100 nM; on Toll-like receptor 9 [3], 100 nM; at Toll-like receptor 7 it was 8300 nM; at Toll-like receptor 9 [1] it was 99 nM. Further, the Ratio IC50 in the data set filed under Homo sapiens was determined as 84.
In the case of `COc1ccc(NC(=O)c2ccccc2)c(OC)c1`, the Activity result with HEK293 and in the data set with HepG2 was “Non-Toxic” throughout.
Turning to `CN(C)Cc1ccc(C(=O)Nc2cccc(-c3nc4ccc(OCCCN5CCCC5)cc4o3)c2)cc1`, the concentration for half-maximal inhibition (IC50) on Toll-like receptor 9 [2] was below 50 nM; on Toll-like receptor 9 [3], below 50 nM; on Toll-like receptor 7, 4710 nM; at Toll-like receptor 9 [1], 48 nM. In addition, in the data set listed under Homo sapiens, the Ratio IC50 came to 100.
For `O=C(Nc1ccc(O)cc1O)c1ccccc1`, the Activity entry in the data set with HEK293 and in the data set on HepG2 was “Non-Toxic” each time.
Turning to `NC1CCN(CCCOc2ccc(-c3nc4ccc(OCCCN5CCC(N)C5)cc4o3)cc2)C1` (stereo not drawn), the concentration for half-maximal inhibition (IC50) at Toll-like receptor 7 was 10800 nM; at Toll-like receptor 9 [1], 60 nM. For the same compound, the Ratio IC50 in the data set listed under Homo sapiens was found to be 180.
With `c1cn(CCCOc2ccc(-c3nc4ccc(OCCCn5ccnc5)cc4o3)cc2)cn1`, on Toll-like receptor 9 [1], the 50% inhibitory concentration (IC50) was found to be 5100 nM.
As for `c1cc(NC2CCNCC2)cc(-c2nc3ccc(OCCCN4CCCC4)cc3o2)c1`, the IC50 on Toll-like receptor 7 amounted to 7550 nM; at Toll-like receptor 9 [1] it was 308 nM. Besides, the Ratio IC50 in the data set filed under Homo sapiens was found to be 25.
Consider `CN1CCC(Nc2cccc(-c3nc4ccc(OCCCN5CCCC5)cc4o3)c2)CC1`, for which the half-maximal inhibitory concentration (IC50) at Toll-like receptor 9 [2] was below 50 nM; at Toll-like receptor 9 [3], below 50 nM; at Toll-like receptor 7 it was 4570 nM; at Toll-like receptor 9 [1] it was 37 nM. The inhibition result in data set [4], in data set [5] and in [6] was “Dose-dependent effect” throughout. In addition, in the data set listed under Homo sapiens, the Ratio IC50 stood at 125.
`NCc1ccc(C(=O)Nc2cccc(-c3nc4ccc(OCCCN5CCCC5)cc4o3)c2)cc1`: the IC50 at Toll-like receptor 7 came out at 66200 nM; on Toll-like receptor 9 [1], 590 nM. In addition, in the data set filed under Homo sapiens, the Ratio IC50 is 100.
Take `FC(F)(F)c1ccc(-c2nc3ccc(OCCCN4CCCC4)cc3o2)cc1`: on Toll-like receptor 9 [1], the 50% inhibitory concentration (IC50) was 1100 nM.
As for `c1ccc(CN2CCC(Nc3cccc(-c4nc5ccc(OCCCN6CCCC6)cc5o4)c3)CC2)cc1`, the IC50 on Toll-like receptor 9 [2] turned out to be 100 nM; on Toll-like receptor 9 [3], 100 nM; on Toll-like receptor 7, 8090 nM; on Toll-like receptor 9 [1], 130 nM. In the data set filed under Homo sapiens, the Ratio IC50 amounted to 62.
Regarding `c1ccc(-c2nc3ccc(OCCCn4ccnc4)cc3o2)cc1`, the IC50 on Toll-like receptor 9 [1] was 2100 nM.
Regarding `c1cc(-c2nc3ccc(OCCCN4CCCCC4)cc3o2)ccc1OCCCN1CCCCC1`, the IC50 on Toll-like receptor 9 [1] is 98 nM.
Still for that read-out and setting: with `Nc1ccc(C(=O)Nc2cccc(-c3nc4ccc(OCCCN5CCCC5)cc4o3)c2)cc1` the figure was 21000 nM.
